Laboratory results taken from ChEMBL document CHEMBL2034972, “Synthesis, biological evaluation, and structure-activity relationships of N-benzoyl-2-hydroxybenzamides as agents active against P. falciparum (K1 strain), Trypanosomes, and Leishmania” (J Med Chem, 2012).
Values after ≈ are worked out from the molar mass of the structure shown.

Legend:
[1] = system: Trypanosoma brucei rhodesiense; experiment: Antitrypanosomal activity against trypomastigotes of Trypanosoma brucei rhodesiense […] after 72 hrs by alamar blue assay; assay type: functional, organism-based; conditions: STIB 900, L6, 72 h
Method in brief: (§1)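 In vitro screens of parasites and host cells: T. b. rhodesiense STIB900 trypomastigotes, T. cruzi Tulahuen C4 intracellular amastigotes, L. donovani MHOM-ET-67/L82 axenic amastigotes, P. falciparum K1 erythrocytic stage, and L6 rat skeletal myoblasts […] for toxicity. […] Values are means of two independent determinations.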

[2] = system: Trypanosoma cruzi; experiment: Antitrypanosomal activity against intracellular amastigote stage of Trypanosoma cruzi Tulahuen C2C4 infected in rat L6 cells after 96 hrs by spectrophotometric analysis; assay type: functional, organism-based; conditions: Tulahuen C2C4, L6, 96 h
Method in brief: (§2)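 In vitro screens of parasites and host cells: T. b. rhodesiense STIB900 trypomastigotes, T. cruzi Tulahuen C4 intracellular amastigotes, L. donovani MHOM-ET-67/L82 axenic amastigotes, P. falciparum K1 erythrocytic stage, and L6 rat skeletal myoblasts […] for toxicity. Values are means of two independent determinations.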

[3] = system: Leishmania donovani; experiment: Antileishmanial activity against axenic amastigote stage of Leishmania donovani […] after 72 hrs by alamar blue assay; assay type: functional, organism-based; conditions: MHOM/ET/67/L82, L6, 72 h; method in brief: as §2
[4] = system: Plasmodium falciparum; experiment: Antimalarial activity against chloroquine and pyrimethamine-resistant Plasmodium falciparum […] assessed as [3H]-hypoxanthine incorporation after 48 hrs by liquid scintillation counting; assay type: functional, organism-based; method in brief: as §1
[5] = system: L6; experiment: Cytotoxicity against rat L6 cells after 72 hrs by alamar blue assay; assay type: cell-based; conditions: L6, 72 h; method in brief: as §1
[6] = Selectivity index, ratio of IC50 for rat L6 cells to IC50 for trypomastigotes of Trypanosoma brucei rhodesiense STIB 900; assay type: toxicity, cell-based; conditions: read-out: Ratio IC50
Method in brief: (§3)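 Selectivity index is calculated as the L6 myoblast IC50 divided by the IC50 against the respective parasite. Both IC50s are in µg/mL and are means of two independent determinations.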

[7] = Selectivity index, ratio of IC50 for rat L6 cells to IC50 for intracellular amastigote stage of Trypanosoma cruzi Tulahuen C2C4; assay type: toxicity, cell-based; conditions: read-out: Ratio IC50; method in brief: as §3
[8] = Selectivity index, ratio of IC50 for rat L6 cells to IC50 for axenic amastigote stage of Leishmania donovani MHOM/ET/67/L82; assay type: toxicity, cell-based; conditions: read-out: Ratio IC50; method in brief: as §3
[9] = Selectivity index, ratio of IC50 for rat L6 cells to IC50 for chloroquine and pyrimethamine-resistant Plasmodium falciparum K1; assay type: toxicity, cell-based; conditions: read-out: Ratio IC50; method in brief: as §3

Structure (SMILES) | IC50 [1] [µg/mL] | IC50 [2] [µg/mL] | IC50 [3] [µg/mL] | IC50 [4] [µg/mL] | IC50 [5] [µg/mL] | selectivity ratio [6] | selectivity ratio [7] | selectivity ratio [8] | selectivity ratio [9]
COC(=O)c1ccc(C(=O)NC(=O)c2ccccc2O)cc1 | > 50 | 20 (≈ 66.8 µM) | > 50 | 2.9 (≈ 9.69 µM) | 42 (≈ 140 µM) | < 0.83 | 2.1 | < 0.83 | 14
Cc1occc1C(=O)NC(=O)c1ccccc1O | 48 (≈ 196 µM) | 36 (≈ 147 µM) | 2 (≈ 8.16 µM) | 4.7 (≈ 19.2 µM) | 16 (≈ 65.2 µM) | 0.33 | 0.44 | 7.8 | 3.4
COC(=O)CCC(=O)Nc1ccc(C(=O)NC(=O)c2ccccc2O)cc1 | > 50 | > 50 | 22 (≈ 59.4 µM) | 21 (≈ 56.7 µM) | > 50 |  |  | > 2.3 | > 2.4
CCOc1ccc(C(=O)NC(=O)c2ccccc2O)cc1 | 60 (≈ 210 µM) | 4.1 (≈ 14.4 µM) | 0.45 (≈ 1.58 µM) | 1 (≈ 3.51 µM) | 17 (≈ 59.6 µM) | 0.28 | 4.1 | 37 | 17
O=C(NC(=O)c1ccccc1O)c1ccc(F)cc1 | 64 (≈ 247 µM) | 51 (≈ 197 µM) | 1.6 (≈ 6.17 µM) | 1.5 (≈ 5.79 µM) | 38 (≈ 147 µM) | 0.6 | 0.75 | 23 | 25
CC(C)(C)c1ccc(C(=O)NC(=O)c2ccccc2O)cc1 | 61 (≈ 205 µM) | 6 (≈ 20.2 µM) | 0.14 (≈ 0.471 µM) | 0.029 (≈ 0.0975 µM) | 2.3 (≈ 7.73 µM) | 0.038 | 0.38 | 17 | 80
Nc1ccc(C(=O)NC(=O)c2ccccc2O)cc1 | 46 (≈ 180 µM) | 40 (≈ 156 µM) | 7.8 (≈ 30.4 µM) | 3.9 (≈ 15.2 µM) | 39 (≈ 152 µM) | 0.84 | 0.98 | 5 | 10
O=C(NC(=O)c1ccccc1O)c1ccc(C(F)(F)F)cc1 | 70 (≈ 226 µM) | 50 (≈ 162 µM) | 0.57 (≈ 1.84 µM) | 3.8 (≈ 12.3 µM) | 13 (≈ 42 µM) |  |  |  | 
CCCCOc1ccc(C(=O)NC(=O)c2ccccc2O)cc1 | 55 (≈ 176 µM) | 11 (≈ 35.1 µM) | 0.94 (≈ 3 µM) | 0.26 (≈ 0.83 µM) | 13 (≈ 41.5 µM) | 0.23 | 1.2 | 14 | 50
COc1ccc(C(=O)NC(=O)c2ccccc2O)cc1 | 50 (≈ 184 µM) | 31 (≈ 114 µM) | 1.7 (≈ 6.27 µM) | 1.6 (≈ 5.9 µM) | 39 (≈ 144 µM) | 0.78 | 1.3 | 23 | 24
O=C(NC(=O)c1ccccc1O)c1ccc(OCc2ccccc2)cc1 | 62 (≈ 178 µM) | 4.4 (≈ 12.7 µM) | 1.5 (≈ 4.32 µM) | 4.1 (≈ 11.8 µM) | 64 (≈ 184 µM) | 1 | 15 | 42 | 16
O=C(NC(=O)c1ccccc1O)c1ccc2c(c1)OCO2 | > 50 | 27 (≈ 94.7 µM) | > 50 | 4.2 (≈ 14.7 µM) | 24 (≈ 84.1 µM) | < 0.47 | 0.86 | < 0.47 | 5.6
CCc1ccc(-c2noc(-c3ccccc3O)n2)cc1 | 61 (≈ 229 µM) | 39 (≈ 146 µM) |  | 27 (≈ 101 µM) | > 100 | > 1.6 | > 2.6 | > 1 | > 3.7
Cc1ccc(C(=O)NC(=O)c2ccccc2O)cc1 | > 100 | 38 (≈ 149 µM) | 3.2 (≈ 12.5 µM) | 1.4 (≈ 5.48 µM) | 46 (≈ 180 µM) | < 0.46 | 1.2 | 14 | 33
O=C(NC(=O)c1ccccc1O)c1ccc2ccccc2c1 | 26 (≈ 89.3 µM) | 8.5 (≈ 29.2 µM) | 1 (≈ 3.43 µM) | 0.22 (≈ 0.755 µM) | 21 (≈ 72.1 µM) | 0.78 | 2.4 | 20 | 94
O=C(NC(=O)c1ccccc1O)c1ccc([N+](=O)[O-])cc1 | > 100 | 56 (≈ 196 µM) | 11 (≈ 38.4 µM) | 22 (≈ 76.9 µM) | 53 (≈ 185 µM) | < 0.53 | 0.94 | 4.9 | 2.4
CCc1ccc(NC(=O)NC(=O)c2ccccc2O)cc1 | 36 (≈ 127 µM) | 74 (≈ 260 µM) | 100 (≈ 352 µM) | 26 (≈ 91.4 µM) | 70 (≈ 246 µM) | 2 | 0.95 | 0.7 | 2.8

Structure (SMILES) | IC50 [1] [µg/mL] | IC50 [2] [µg/mL] | IC50 [3] [µg/mL] | IC50 [4] [µg/mL] | IC50 [5] [µg/mL] | selectivity ratio [6] | selectivity ratio [7] | selectivity ratio [8] | selectivity ratio [9]
CCc1ccc(C(=O)NNC(=O)c2ccccc2O)cc1 | 17 (≈ 59.8 µM) | 2.2 (≈ 7.74 µM) | 6.2 (≈ 21.8 µM) | 27 (≈ 95 µM) | 4.8 (≈ 16.9 µM) | 0.28 | 2.2 | 0.77 | 0.18
CCc1ccc(C(=O)NC(=S)c2ccccc2O)cc1 | 61 (≈ 214 µM) | 10 (≈ 35 µM) | 5.3 (≈ 18.6 µM) | 4.2 (≈ 14.7 µM) | 17 (≈ 59.6 µM) | 0.28 | 1.7 | 3.3 | 4.1
O=C(NC(=O)c1ccc(Cl)cc1Cl)c1ccccc1O | > 100 | 58 (≈ 187 µM) | 11 (≈ 35.5 µM) | 14 (≈ 45.1 µM) | 62 (≈ 200 µM) | < 0.62 | 1.1 | 5.5 | 4.4
CS(=O)(=O)c1ccc(C(=O)NC(=O)c2ccccc2O)cc1 | > 100 | 51 (≈ 160 µM) | > 100 | 38 (≈ 119 µM) | > 100 |  | > 2 |  | > 2.7
CCc1ccc(C(=O)Nc2cn(C(C)=O)c3ccccc23)cc1 | > 50 | 28 (≈ 91.4 µM) | > 50 | 23 (≈ 75.1 µM) | 23 (≈ 75.1 µM) | < 0.46 | < 0.81 | < 0.46 | 1
CCN(CC)c1ccc(C(=O)NC(=O)c2ccccc2O)cc1 | > 50 | 2.8 (≈ 8.96 µM) | 0.91 (≈ 2.91 µM) | 0.005 (≈ 0.016 µM) | 8.2 (≈ 26.3 µM) |  |  |  | 
Nc1nc(N)nc(Nc2ccc([As]3SCC(CO)S3)cc2)n1 (stereo not given) [MELARSOPROL] | 0.005 |  |  |  |  |  |  |  | 
O=C(NC(=O)c1ccccc1O)c1ccc(OC(F)(F)F)cc1 | 65 (≈ 200 µM) | 72 (≈ 221 µM) | 5.3 (≈ 16.3 µM) | 22 (≈ 67.6 µM) | 84 (≈ 258 µM) |  |  |  | 
O=C(NC(=O)c1ccccc1O)c1cccc(CCl)c1 | 20 (≈ 69 µM) | 17 (≈ 58.7 µM) | 0.16 (≈ 0.552 µM) | 4.4 (≈ 15.2 µM) | 1.8 (≈ 6.21 µM) | 0.087 | 0.1 | 11 | 0.4
CCc1ccc(C(=O)n2c(=O)oc3ccccc3c2=O)cc1 | 83 (≈ 281 µM) | 8.8 (≈ 29.8 µM) | 1.9 (≈ 6.43 µM) | 6.9 (≈ 23.4 µM) | 26 (≈ 88 µM) | 0.31 | 3 | 13 | 3.7
N#Cc1ccc(C(=O)NC(=O)c2ccccc2O)cc1 | > 100 | 100 (≈ 376 µM) | 12 (≈ 45.1 µM) | 14 (≈ 52.6 µM) | 55 (≈ 207 µM) | < 0.55 | 0.55 | 4.7 | 3.9
CCc1ccc(C(=O)Nc2n[nH]c3ccccc23)cc1 | 8.2 (≈ 30.9 µM) | 8.9 (≈ 33.5 µM) | 3 (≈ 11.3 µM) | 8.5 (≈ 32 µM) | 8.2 (≈ 30.9 µM) |  |  |  | 
CCc1ccc(NC(=O)Nc2ccccc2O)cc1 | 18 (≈ 70.2 µM) | 7 (≈ 27.3 µM) | 3.7 (≈ 14.4 µM) | 2.1 (≈ 8.19 µM) | 9.6 (≈ 37.5 µM) | 0.54 | 1.4 | 2.6 | 4.6
COc1ccc2cc(C(=O)NC(=O)c3ccccc3O)ccc2c1 | 42 (≈ 131 µM) | 5.1 (≈ 15.9 µM) | 1.4 (≈ 4.36 µM) | 0.98 (≈ 3.05 µM) | 56 (≈ 174 µM) | 1.3 | 11 | 40 | 57
O=C(NC(=O)c1ccccc1O)c1ccc(N2CCOCC2)cc1 | > 50 | > 50 | 16 (≈ 49 µM) | 0.18 (≈ 0.552 µM) | > 50 |  |  | > 3.1 | > 272
O=C(CCCCCCC(=O)Nc1ccc(C(=O)NC(=O)c2ccccc2O)cc1)NO | 65 (≈ 152 µM) | 49 (≈ 115 µM) | > 100 | 3.5 (≈ 8.19 µM) | > 100 | > 1.5 | > 2.1 |  | > 29
